Most compounds without a hit are left out; they make up all but 3% or so of the library.
Granule exo inh: blocks lytic granule exocytosis; TALL-104 LAMP-1 surface exposure, flow cytometry; cells stimulated with thapsigargin and PMA; AID 651702; actives 0.66% (n = 360,000); inhibition, % at 10 µM;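 active = inhibition above about 55%, limit read from the data; inconclusive = no clear call, values can overlap the other calls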
DSG3 Ab inh: inhibitors of pemphigus antibody binding to human desmoglein-3. P32926. DSG3-coupled beads, scFv-anti-DSG3-GFP binding, flow cytometry; active compounds read low. binding (percent of control), % at 10 µM. actives 0.48% (n = 310,000). AID 588358;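 active = binding more than 3 SD below its plate's average and above zero; inconclusive = below that plate limit but binding exactly zero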;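 also: hits lower antibody fragment binding to DSG3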
SENP1 inh: inhibitors of human SENP1 SUMO protease catalytic domain | Q9P0U3 | recombinant SENP1 catalytic domain, CyPet-SUMO1-YPet FRET cleavage | inhibition, % at 10 µM | actives 0.21% (n = 360,000) | AID 624204;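 active = inhibition at least 30% at 10 µM, raw YFP signal under a set limit, fluorescence ratio 0.5 to 1.5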
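Material – human SENP1 catalytic domain · Input – SENP1 enzyme, 20 pM final · Compound dosing – single concentration of 10 µM compound, 0.5% DMSO final · Timing – enzyme reaction for 50 min at room temperature, dark · Measured by – FRET fluorescence in CFP and YFP emission channels · Control set – no-enzyme wells low, DMSO-plus-enzyme wells high control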
H9c2 protect: protects H9c2 cardiomyocytes from peroxide injury; H2O2 injury protection, ATPLite, 2 h; protection from H2O2 cell death, % at 20 µM; actives 0.63% (n = 360,000); AID 588492;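 active = compounds giving at least 50% protection of heart cells from peroxide-induced death in the single-dose screen, raw or plate-pattern-corrected value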
Myeloid diff MLP: myeloid differentiation induction | ER-HoxA9 myeloid progenitors, lysozyme-GFP differentiation, flow cytometry | actives 1% (n = 360,000) | calls only at 10 µM;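 active = normalized GFP-positive differentiation at or above the plate's own cutoff, the solvent-only control mean plus 3 SD; inconclusive = no clear call, values can overlap the other calls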;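 also: cells exposed to compound for four days before flow analysis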
HNF4A DNA FP: change in binding of human HNF4 alpha to DNA; P41235; HNF4a-FITC DNA binding, fluorescence polarization, 1 h; activity change, % at 10 µM; actives 0.3% (n = 360,000); AID 1224865; in the data active = activity change above about 30%, passing the limit was not always enough
Target sequence (P41235 whole entry, looked up): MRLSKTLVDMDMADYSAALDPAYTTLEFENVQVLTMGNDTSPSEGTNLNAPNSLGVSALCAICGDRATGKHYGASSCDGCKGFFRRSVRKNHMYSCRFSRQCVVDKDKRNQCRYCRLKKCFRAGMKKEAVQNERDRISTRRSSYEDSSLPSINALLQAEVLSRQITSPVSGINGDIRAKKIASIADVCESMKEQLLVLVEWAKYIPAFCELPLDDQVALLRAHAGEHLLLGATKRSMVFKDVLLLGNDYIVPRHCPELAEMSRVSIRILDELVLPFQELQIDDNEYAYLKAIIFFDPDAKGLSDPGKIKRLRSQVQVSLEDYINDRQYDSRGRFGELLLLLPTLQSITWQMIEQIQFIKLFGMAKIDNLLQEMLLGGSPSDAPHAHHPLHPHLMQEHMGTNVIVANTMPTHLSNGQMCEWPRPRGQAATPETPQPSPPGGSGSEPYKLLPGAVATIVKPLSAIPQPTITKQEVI
Hits are given with their value; i = inactive; ? = inconclusive; nt = no result shown; + = active, no number.

SMILES	Granule exo inh	DSG3 Ab inh	SENP1 inh	H9c2 protect	Myeloid diff MLP	HNF4A DNA FP
NC(=O)COc1ccc2oc(=O)cc(-c3cc4ccccc4o3)c2c1	i	i	i	70.6	i	i
COc1ccc2c(C)cc(SCC(=O)Nc3nsc(-c4ccc(C)cc4)n3)nc2c1	i	i	i	i	i	i
Cc1ccccc1N(C(=O)c1csnn1)C(C(=O)NC1CCCCC1)c1ccncc1 (centres undefined)	i	i	i	i	+	i
COc1ccc2c(c1OC)C(=O)N1c3ccccc3C(=O)N(c3ccccc3)C21 (centres undefined)	i	i	i	54	i	i
Cc1onc(-c2ccccc2Cl)c1C(=O)N(Cc1ccccc1)C(C)C	i	i	i	i	i	i
Cn1cc([C@]2(O)C(=O)Nc3ccccc32)c2ccccc21	i	nt	i	nt	i	i
Oc1c(Cl)cc(Cl)cc1/C=N/Nc1ncc(Br)cn1	i	i	i	59	?	i
CCCCCC[n+]1ccccc1/C=C/c1ccc(N(C)C)cc1	i	nt	i	i	nt	121
COC(=O)c1ccc(CNC(=O)C2CCC(=O)N(CCc3ccccn3)C2)cc1 (centres undefined)	i	i	i	i	i	i
CN(C)/N=C/C=C1\CCC/C(=C\c2ccc(F)c(F)c2)C1=O	90	i	i	i	?	i
CCC(C(=O)O)P(=O)(c1ccc(Cl)cc1)c1ccc(Cl)cc1 (centres undefined)	i	i	i	i	i	i
COCCN1Cc2cccc(C(=O)Nc3ccc(S(=O)(=O)N4CCCCC4)cc3)c2C1=O	i	i	i	i	+	i
O=C(Nc1cccc2c1[nH]c(=O)c1ccccc12)C(F)(F)F	i	i	i	i	i	i
O=c1c2ccccc2nc2c3ccccc3c(NCCO)nn12	i	i	i	58	i	i
COc1ccccc1NC(=O)c1c(N=Cc2cccc([N+](=O)[O-])c2)cnn1C	62	i	i	i	i	i
O=[N+]([O-])c1ccc(-c2nc(Nc3ccc(O)cc3)c3ccccc3n2)cc1	i	i	i	51.7	i	i
O=C1NC[C@H](c2ccccc2)OC(=O)[C@@H](Cc2ccc(F)cc2)CC/C=C/C[C@H]1CC(=O)N(CCO)Cc1ccccc1	i	i	i	86	?	i
O=C(Nc1cccc(S(=O)(=O)N2CCCCC2)c1)[C@@H]1CCCN1S(=O)(=O)c1ccccc1C(F)(F)F	i	i	i	i	i	i
COc1ccc(CC2(CO)CCN(S(=O)(=O)c3sccc3C)CC2)cc1	i	i	i	i	i	i
CCOC(=O)/C(=C/c1ccc(OC(=O)c2ccccc2)cc1)C(C)=O	i	i	i	i	i	i
Cc1ccn2c(NC3CCCCC3)c(-c3cccc(-c4cccc(Cl)c4)c3)nc2c1	i	nt	i	i	+	i
O=C(Nc1nc(-c2ccccn2)cs1)C1CC1	i	i	i	i	i	i
O=C(CSc1ccc(C(F)(F)F)cc1[N+](=O)[O-])Nc1ccc2ccccc2c1	i	i	i	i	i	i
COc1cccc(CN(C)C(=O)CCNC(=O)c2ccc(Br)cc2)c1	i	i	i	i	+	i
CC1(C)C(O)=C(c2nc3ccccc3[nH]2)C(=N)N1c1ccccc1	i	i	i	i	+	i
SMILES	Granule exo inh	DSG3 Ab inh	SENP1 inh	H9c2 protect	Myeloid diff MLP	HNF4A DNA FP
Cc1cc2nccnc2cc1C	i	i	i	i	i	i
O=C(O)CC(CNS(=O)(=O)c1cccc2nsnc12)c1ccccc1 (centres undefined)	i	40	i	i	i	i
CC1(c2ccccc2Cl)NC(=O)N(CC(=O)c2ccc3c(c2)OCO3)C1=O (centres undefined)	i	i	i	i	i	i
CC(=O)c1cccc(N(CC(=O)Nc2ccccc2C(=O)N2CCCC2)S(C)(=O)=O)c1	i	i	i	i	i	i
CC(C)(C)n1nnnc1CN(Cc1cccnc1)Cc1ccccc1Cl	i	i	i	i	+	i
COc1ccc(/C=N/Nc2ncc(Br)cn2)c(OC)c1	i	66	i	i	i	i
N#C/C(=C\Nc1ccc2c(c1)OCCO2)c1nc2ccccc2[nH]1	i	i	i	82	i	i
O=C(NNC(=O)c1cc2cc(Br)ccc2oc1=O)c1ccc(O)cc1O	i	i	i	77	i	i
COc1ccc2[nH]c(=O)c(CN(Cc3cccs3)S(=O)(=O)c3c(C)ccc4nsnc34)cc2c1	i	nt	i	69	i	i
CC(=O)Nc1ccc(S(=O)(=O)NCc2ccc3c(c2)cc(C)n3C)cc1	i	80	i	i	i	i
NC(=O)c1ccc(NC(=O)c2cccc(Oc3ccccc3)c2)cc1	i	i	i	i	i	i
CCCC(CCC)C(=O)NCCN1CCOCC1	i	i	i	i	i	i
c1cnc2ccc3ncccc3c2c1	i	i	i	i	i	i
Cc1ccc(S(=O)(=O)N2CCOCC2)cc1NC(=O)CSc1nc(N)cc(N)n1	i	i	i	i	i	i
S=c1[nH]nc(COc2ccccc2)n1/N=C/C=C/c1ccccc1	i	i	i	i	i	i
C=CCNC(=S)N1CCC2CC1c1c(Cl)cccc12 (centres undefined)	i	nt	i	i	i	i
COc1ccc(/C=N\Nc2ccccn2)c(OC)c1	i	i	i	i	i	i
O=C(NCCCCc1ccccc1)Nc1ccc(F)cc1F	i	92	i	i	i	i
CN(C)C(CNC(=O)c1ccc(NC(=O)CC#N)cc1)c1ccccc1 (centres undefined)	i	i	i	i	nt	i
COC(=O)Oc1ccc(/C=C/C(=O)OC(C)C)cc1OC(=O)OC	i	i	i	54	i	i
COc1ccnc(Oc2ccc(F)cc2)c1C(=O)N/C=N/OCc1ccc(Cl)cc1Cl	i	i	i	50.9	i	i
COc1ccc(N=C2O/C(=C/c3sc(=S)n(CC4CCCO4)c3O)N=C2C#N)cc1 (centres undefined)	i	i	i	i	i	i
Cc1ccc(Sc2ncccc2COC(=O)Nc2c(C)cccc2C)cc1	?	3.0	i	i	i	i
Cc1ccc(-c2nsc(SCC(=O)Nc3ccc4c(c3)OCO4)n2)cc1	i	i	i	i	i	i
Nc1nonc1-n1nnc(C(=O)N/N=C/c2cccnc2)c1CSc1ccc(Cl)cc1	62	?	i	i	i	i
CCCc1cc(=O)oc2cc(OCC(=O)NCCCN3CCCC3=O)ccc12	i	i	i	i	i	i
COc1ccc2[nH]cc(CCNC(=O)COc3ccc4ccc(=O)oc4c3)c2c1	i	i	i	i	i	i
COc1ccccc1-c1ccc(SCc2ccc(C)cc2)nn1	i	i	i	i	i	i
CCN1CCN(Cc2ccc(NC(=O)c3ccc(C)c(NC(=O)c4c[nH]c5cc(C(F)(F)F)ccc5c4=O)c3)cc2C(F)(F)F)CC1	i	i	i	i	i	55

Assay outcomes deposited in PubChem BioAssay by several laboratories.
